Reference: ChEMBL document CHEMBL1126599, “Specific sequestering agents for the actinides. 21. Synthesis and initial biological testing of octadentate mixed catecholate-hydroxypyridinonate ligands” (J Med Chem, 1993)

What was measured:
[1] = Removal of 238-Plutonium(IV) in feces at 24 h; assay type: ADME
How it was run: (§1)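 Mice received plutonium(IV)-238 citrate iv. At 1 h, normally fed mice got ligand at 30 μmol kg-1 in 0.14 M NaCl by ip injection, then water only. Each five-mouse group was housed in one metabolic cage to collect urine and feces. Mice were killed at 24 h. Pu was expressed as % of injected dose, normalized to 100% recovery. Kidneys and excreta were pooled per group. Saline-injected controls were killed at 24 h.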

[2] = Removal of 238-Plutonium(IV) in urine after 4-24 h; assay type: ADME, tissue-based; how it was run: as §1
[3] = species: Mus musculus; test: Percent of injected 238-Plutonium(IV) in mice whole body at 24 h; assay type: ADME, organism-based; conditions: in vivo; how it was run: as §1
[4] = species: Mus musculus; test: Percent of injected 238-Plutonium(IV) in mice soft tissue at 24 h; assay type: ADME, organism-based; conditions: in vivo; how it was run: as §1
[5] = Removal of 238-Plutonium(IV) in gastrointestinal (GI) contents at 24 h; assay type: ADME; how it was run: as §1
[6] = species: Mus musculus; test: Percent of injected 238-Plutonium(IV) in mice liver at 24 h; assay type: ADME, organism-based; conditions: in vivo; how it was run: as §1
[7] = species: Mus musculus; test: Percent of injected 238-Plutonium(IV) in mice skeleton at 24 h; assay type: ADME, organism-based; conditions: in vivo; how it was run: as §1
[8] = Removal of 238-Plutonium(IV) in urine after 0-4 h; assay type: ADME, tissue-based; how it was run: as §1
[9] = species: Mus musculus; test: Percent of injected 238-Plutonium(IV) in mice kidneys at 24 h; assay type: ADME, organism-based, Kidney; conditions: in vivo; how it was run: as §1
[10] = Removal of 238-Plutonium(IV) in urine after 0-24 h; assay type: ADME, tissue-based; how it was run: as §1
[11] = tested on: Mus musculus; test: Percent of injected 238-Plutonium(IV) in mice soft tissue at 24 hr (orally administered); assay type: ADME, organism-based; conditions: in vivo, po
How it was run: (§2)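 Mice were fasted 18 h and given plutonium(IV)-238 citrate iv. At 3 min, ligand at 30 μmol kg-1 in 0.14 M NaCl was given by gastric intubation, with a little food at 4 h. Urine (0–4 h, 4–24 h) and feces were collected per five-mouse group in a metabolic cage. Mice were killed at 24 h. Tissue and GI Pu was expressed as % injected dose, normalized to 100% recovery. Kidneys and excreta were pooled per group. Fasted controls were included.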

[12] = tested on: Mus musculus; test: Percent of injected 238-Plutonium(IV) in mice skeleton at 24 hr (orally administered); assay type: ADME, organism-based; conditions: in vivo, po; how it was run: as §2
[13] = tested on: Mus musculus; test: Percent of injected 238-Plutonium(IV) in mice liver at 24 hr (orally administered); assay type: ADME, organism-based; conditions: in vivo, po; how it was run: as §2
[14] = Removal of 238-Plutonium(IV) in feces at 24 hr (orally administered); assay type: ADME; conditions: po; how it was run: as §2
[15] = Removal of 238-Plutonium(IV) in urine after 0-4 hr (orally administered); assay type: ADME, tissue-based; conditions: po; how it was run: as §2
[16] = Removal of 238-Plutonium(IV) in urine after 0-24 hr (orally administered); assay type: ADME, tissue-based; conditions: po; in the assay text read “4-24 hr” for “0-24 hr”; how it was run: as §2
[17] = tested on: Mus musculus; test: Percent of injected 238-Plutonium(IV) in mice whole body at 24 hr (orally administered); assay type: ADME, organism-based; conditions: in vivo, po; how it was run: as §2
[18] = tested on: Mus musculus; test: Percent of injected 238-Plutonium(IV) in mice kidneys at 24 hr (orally administered); assay type: ADME, organism-based, Kidney; conditions: in vivo, po; how it was run: as §2
[19] = Removal of 238-Plutonium(IV) in gastrointestinal (GI) contents at 24 hr (orally administered); assay type: ADME; conditions: po; how it was run: as §2
[20] = Removal of 238-Plutonium(IV) in urine after 4-24 hr (orally administered); assay type: ADME, tissue-based; conditions: po; how it was run: as §2
[21] = tested on: Mus musculus; test: Percent of injected 238-Plutonium(IV) in mice kidney at 24 hr (orally administered); assay type: ADME, organism-based; conditions: in vivo, po; how it was run: as §2
[22] = Removal of 238-Plutonium(IV) in urine at 0-4 hr (orally administered); assay type: ADME, tissue-based; conditions: po; how it was run: as §2
[23] = Removal of 238-Plutonium(IV) in urine at 4-24 hr (orally administered); assay type: ADME, tissue-based; conditions: po; how it was run: as §2
[24] = Removal of 238-Plutonium(IV) in urine 0-4 h (orally administered); assay type: ADME; conditions: po; how it was run: as §2
[25] = Removal of 238-Plutonium(IV) in urine 4-24 hr (orally administered); assay type: ADME; conditions: po; how it was run: as §2

Structure (SMILES)	ID [1] [%]	ID [2] [%]	ID [3] [%]	ID [4] [%]	ID [5] [%]	ID [6] [%]	ID [7] [%]	ID [8] [%]	ID [9] [%]	ID [11] [%]	ID [12] [%]	ID [13] [%]	ID [14] [%]	ID [15] [%]	ID [17] [%]	ID [18] [%]	ID [19] [%]	further results
O=C(NCCCN(CCCCN(CCCNC(=O)c1cc(S(=O)(=O)O)cc(O)c1O)C(=O)c1cc(S(=O)(=O)O)cc(O)c1O)C(=O)c1cc(S(=O)(=O)O)cc(O)c1O)c1cc(S(=O)(=O)O)cc(O)c1O	0.4	4	35	2.8	2.9	25	6.7	58	0.9									
O=C(NCCCN(CCCCN(CCCNC(=O)c1cccc(O)c1O)C(=O)c1cccc(=O)n1O)C(=O)c1cccc(O)c1O)c1cccc(O)c1O	43	3.1	33	4	12	12	13	9.1	3.1	4.5	30	43	4.5	8.3	82	3	1.8	ID [16]: 2.3%
O=C(O)c1ccc(C(=O)NCCCN(CCCCN(CCCNC(=O)c2ccc(C(=O)O)c(O)c2O)C(=O)c2ccc(C(=O)O)c(O)c2O)C(=O)c2ccc(C(=O)O)c(O)c2O)c(O)c1O	4.8	4.6	29	4.8	12	11	11	44	2.6	3.9	32	19	3.3		56	1.5	1	ID [22]: 30%; ID [23]: 9.5%

Further lines, with some results ahead:

ID [1] [%]	ID [2] [%]	ID [3] [%]	ID [4] [%]	ID [5] [%]	ID [6] [%]	ID [7] [%]	ID [8] [%]	ID [9] [%]	ID [11] [%]	ID [12] [%]	ID [13] [%]	ID [14] [%]	ID [15] [%]	ID [17] [%]	ID [18] [%]	ID [19] [%]	Structure (SMILES)	further results
28		53	5.1	8.6	26	18		4.3									O=C(NCCCN(CCCCN(CCCNC(=O)c1cccc(O)c1O)C(=O)c1cccc(O)c1O)C(=O)c1cccc(O)c1O)c1cccc(O)c1O	ID [10]: 9.4%
21	2	18	1.6	36	8.9	7.5	23	0.2	1.3	12	11	50	23	24		1.4	O=C(NCCCN(CCCCN(CCCNC(=O)c1cccc(=O)n1O)C(=O)c1cccc(=O)n1O)C(=O)c1cccc(=O)n1O)c1cccc(=O)n1O	ID [20]: 2.7%; ID [21]: 0.1%
31	4.1	37	2.4	20	21	12	7.9	2	4.7	26	35	13		68	3.3	1.9	O=C(NCCCN(CCCCN(CCCNC(=O)c1cccc(O)c1O)C(=O)c1cccc(=O)n1O)C(=O)c1cccc(=O)n1O)c1cccc(O)c1O	ID [24]: 12%; ID [25]: 4%
